According to publication PMC2818876 (Journal of the American Chemical Society, 2010):

Key:
[1] = test system: SK-Mel-2 cells; assay: Cellular uptake and distribution by confocal Raman microscopy of live cells; assay type: cell-based, Human; details: data not shown
[2] = Circular dichroism spectroscopy, secondary structure in water/TFE solutions; assay type: physicochemical; details: 40 μM peptide, 25 °C, CDPro (average of CONTINLL, SELCON3, CDSSTR)
Method in brief: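 Stock 20 mM in water (pH 7), stored at 4°C for ≤10 days and quantified by A280 (ε280 = 11,000 M−1.cm−1). CD recorded in a 1 mm quartz cell over 180–250 nm at 100 nm/min with 1 s response, 40 μM peptide, 25 °C. Eight scans averaged and background-corrected for water/TFE. Fractions from the CDPro SP37A reference set.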

With `CC[C@H](C)[C@H](NC(=O)[C@H](CCCCN)NC(=O)[C@@H](NC(=O)[C@H](CCC(N)=O)NC(=O)[C@@H](N)CCCNC(=N)N)[C@@H](C)CC)C(=O)N[C@@H](Cc1c[nH]c2ccccc12)C(=O)N[C@@H](Cc1ccccc1)C(=O)N[C@@H](CCC(N)=O)C(=O)N[C@@H](CC(N)=O)C(=O)N[C@@H](CCCNC(=N)N)C(=O)N[C@@H](CCCNC(=N)N)C(=O)N[C@@H](CCSC)C(=O)N[C@@H](CCCCN)C(=O)N[C@@H](Cc1c[nH]c2ccccc12)C(=O)N[C@@H](CCCCN)C(=O)N[C@@H](CCCCN)C(N)=O` [penetratin-Fh] the “Peptide uptake by cells at 4°C” value ([1]; 4°C, confocal Raman microscopy) was “did not observe peptide uptake”, the “Concentration dependence of the rate of accumulation in cell nuclei” value ([1]; range 25–300 μM, RT) was “only weakly dependent on concentration” and the “α-helix structure (CD modeling)” value ([2]; 100% TFE) was 25%. For the same molecule, the “Random coil character (CD modeling)” value ([2]; 100% water) was 54%, the “α-helix structure (CD modeling)” value ([2]; 100% water) was 3% and the “β-strand structure (CD modeling)” value ([2]; 100% water) was 21%.
